Experimental data gathered from unrelated publications.
Protocols differ between the studies behind these lines.
Effect on: cell growth or viability

For O=C(c1ccc(Oc2ccc3oc(=O)ccc3c2)c([N+](=O)[O-])c1)C(Cl)Cl, the inhibition was 96.8% (NCI-H1650; MTT; 2.5 µM).
For COc1nc(NCc2cn(-c3ccc(C(=O)Nc4ccccc4)cc3)nn2)nc(OC)n1, the IC50 was 0.208 µM (Caco-2; MTT; 72 h).
The inhibition of COc1cccc(CNC[C@@](C)(O)[C@@H]2CC[C@@H](C)C[C@H]2OCc2ccccc2)c1 is reported as 32.9% (A2780; MTT; 10 µM, 72 h).
With C=C(F)C(=O)N1CCN(c2nc(OC[C@@H]3CCCN3C)nc3c2CCN(c2cccc4cccc(Cl)c24)C3)C[C@@H]1CC#N the IC50 was 0.00843 µM (UMUC3; ATP luminescence; 3D culture).
With C=CC(=O)c1cccnc1Nc1cc(C(F)(F)F)ccc1OCc1ccccc1 the GI50 was 11.2 µM (NCI-H28; CCK-8; 72 h).
COc1cccc2c1C(=O)c1c(O)c3c(c(O)c1C2=O)C[C@@](O)(C(=O)CO)C[C@@H]3O[C@H]1C[C@H](N)[C@H](O)[C@H](C)O1 gave an inhibition of 95.8% (NCI-H1650; MTT; 2.5 µM).
For C[C@@H]1CC[C@@H]([C@](O)(CNCc2ccccc2)COCc2ccccc2)[C@H](OCc2ccccc2)C1, the inhibition was 91.1% (A2780; MTT; 30 µM, 72 h).
C=CC(=O)NC1CCN(c2ncc3ncnc(Nc4ccc(Oc5ccc6c(c5)ncn6C)c(C)c4)c3n2)CC1 gave an EC50 of 0.934 µM (HCC44).
The inhibition of COc1ccc(CNC[C@@](C)(O)[C@@H]2CC[C@@H](C)C[C@H]2OCc2ccccc2)cc1 is reported as 42.9% (A2780; MTT; 10 µM, 72 h).
COc1nc(NCc2cn(-c3ccc(C(=O)Nc4ccc(Br)cc4)cc3)nn2)nc(OC)n1 has an IC50 of 0.674 µM (Caco-2; MTT; 72 h).
With O=C1c2ccccc2C(=O)c2c(Oc3ccc(C(=O)C(Cl)Cl)cc3[N+](=O)[O-])cccc21 the inhibition was 28.7% (NCI-H1650; MTT; 2.5 µM).
For COc1ccccc1CNC[C@@](C)(O)[C@@H]1CC[C@@H](C)C[C@H]1OCc1ccccc1, the inhibition was 58.5% (A2780; MTT; 10 µM, 72 h).
COc1nc(NCc2cn(-c3ccc(NC(=O)c4ccc(C(F)(F)F)cc4)cc3)nn2)nc(OC)n1 has an IC50 of 0.566 µM (Caco-2; MTT; 72 h).
COc1cccc2c1C(=O)c1c(O)c3c(c(O)c1C2=O)C[C@@](O)(C(=O)CO)C[C@@H]3O[C@H]1C[C@H](N)[C@H](O)[C@H](C)O1 gave a viability of 31.6% (Caco-2; MTT; 25 µg/mL, 48 h, serum-free).
The inhibition of C[C@@H]1CC[C@@H]([C@](O)(CNCc2ccccc2)COCc2ccc(F)cc2)[C@H](OCc2ccc(F)cc2)C1 is reported as 95.2% (A2780; MTT; 10 µM, 72 h).
O=C(c1ccccc1)c1ccc(Oc2ccc(C(=O)C(Cl)Cl)cc2[N+](=O)[O-])cc1 gave an inhibition of 96.5% (NCI-H1650; MTT; 2.5 µM).
COc1nc(NCc2cn(-c3ccc(NC(=O)c4ccc(Cl)cc4)cc3)nn2)nc(OC)n1 gave an IC50 of 0.62 µM (Caco-2; MTT; 72 h).
For C[C@@H]1CC[C@@H]([C@](O)(CNCc2cccc3ccccc23)COCc2ccccc2)[C@H](OCc2ccccc2)C1, the inhibition was 90.7% (A2780; MTT; 10 µM, 72 h).
The inhibition of NC(=O)COc1ccc(C(=O)C(Cl)Cl)cc1[N+](=O)[O-] is reported as 1.51% (NCI-H1650; MTT; 2.5 µM).
C[C@@H]1CC[C@@H]([C@](C)(O)CNCc2ccccc2)[C@H](OCc2ccccc2)C1 has an inhibition of 94.3% (A2780; MTT; 30 µM, 72 h).
The inhibition of CC(=O)c1ccc(Oc2ccc(C(=O)C(Cl)Cl)cc2[N+](=O)[O-])cc1 is reported as 96.4% (NCI-H1650; MTT; 2.5 µM).
O=C(NO)c1ccc(CNc2nc3cccc(-c4ccc5c(c4)OCO5)n3n2)cc1 gave a GI50 of 0.52 µM (TK-10; SRB).
The inhibition of O=C(c1ccc(Oc2ccc3cc(Br)ccc3c2Cl)c([N+](=O)[O-])c1)C(Cl)Cl is reported as 97% (NCI-H1650; MTT; 2.5 µM).
With O=C(O)c1cccnc1Nc1cccc(C(F)(F)F)c1 the GI50 was over 40 µM (NCI-H28; CCK-8; 72 h).
The inhibition of C[C@@H]1CC[C@@H]([C@](C)(O)CNCc2cccc(F)c2)[C@H](OCc2ccccc2)C1 is reported as 98.8% (A2780; MTT; 30 µM, 72 h).
N#Cc1ccc(Oc2ccc(C(=O)C(Cl)Cl)cc2[N+](=O)[O-])cc1 gave an inhibition of 87.6% (NCI-H1650; MTT; 2.5 µM).
